“And” between values parts separate entries of the source, which are not always exact repeats. Equal values may be shown once. The source made the active and inactive calls. The rule behind the calls is not given here.
What was measured:
[1] = molecular target: Sodium-dependent dopamine transporter (Rattus norvegicus, UniProt P23977); experiment: Inhibitory concentration required to inhibit dopamine transporter DAT was determined by using [3H]WIN-35428 radioligand
Summary of the method: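 Competition binding at the DAT with 0.5 nM [3H]WIN35,428 (final concentration). Other procedures follow earlier published methods.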

Mus musculus [2] = experiment: Percent change in locomotor activity in mice at 3 mg/kg i.p. in 1 h.; assay type: functional; conditions: route intraperitoneal
Summary of the method: (§1)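 Mice habituated 1/2 h to photocell activity chambers, then injected ip with compound homogenized in 0.5% methyl cellulose (10 mL/kg); vehicle controls; N = 5 or 6 per dose. Photobeam interruptions recorded in 10-min bins for 4 h, grouped into 1-h bins; one-way ANOVA with Newman-Keuls post hoc test (p < 0.05).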

Mus musculus [3] = experiment: Percent change in locomotor activity in mice at 3 mg/kg i.p. in 2 h.; assay type: functional; conditions: route intraperitoneal; summary of the method: as §1
Mus musculus [4] = experiment: Percent change in locomotor activity in mice at 3 mg/kg i.p. in 3 h.; assay type: functional; conditions: route intraperitoneal; summary of the method: as §1
Mus musculus [5] = experiment: Percent change in locomotor activity in mice at 3 mg/kg i.p. in 4 h.; assay type: functional; conditions: route intraperitoneal; summary of the method: as §1
Mus musculus [6] = experiment: Percent change from vehicle in locomotor activity in mice at 30 mg/kg (ip) in 1 h; assay type: functional
Mus musculus [7] = experiment: Percent change from vehicle in locomotor activity in mice at 30 mg/kg (ip) in 2 h; assay type: functional
Mus musculus [8] = experiment: Percent change from vehicle in locomotor activity in mice at 30 mg/kg (ip) in 3 h; assay type: functional
Mus musculus [9] = experiment: Percent change from vehicle in locomotor activity in mice at 30 mg/kg (ip) in 4 h; assay type: functional
Mus musculus [10] = experiment: Percent change from vehicle in locomotor activity in mice at 0.3 mg/kg (ip) in 1 h; assay type: functional
Mus musculus [11] = experiment: Percent change from vehicle in locomotor activity in mice at 0.3 mg/kg (ip) in 2 h; assay type: functional
Mus musculus [12] = experiment: Percent change from vehicle in locomotor activity in mice at 0.3 mg/kg (ip) in 3 h; assay type: functional
Mus musculus [13] = experiment: Percent change from vehicle in locomotor activity in mice at 0.3 mg/kg (ip) in 4 h; assay type: functional
Mus musculus [14] = experiment: Percent change in locomotor activity in mice at 1 mg/kg i.p. in 1 h.; assay type: functional; conditions: route intraperitoneal
Mus musculus [15] = experiment: Percent change locomotor activity in mice at 1 mg/kg i.p. in 3 h.; assay type: functional; conditions: route intraperitoneal; summary of the method: as §1
Mus musculus [16] = experiment: Percent change in locomotor activity in mice at 1 mg/kg i.p. in 4 h.; assay type: functional; conditions: route intraperitoneal; summary of the method: as §1
Mus musculus [17] = experiment: Percent change from vehicle in locomotor activity in mice at 10 mg/kg (ip) in 1 h; assay type: functional
Mus musculus [18] = experiment: Percent change from vehicle in locomotor activity in mice at 10 mg/kg (ip) in 2 h; assay type: functional
Mus musculus [19] = experiment: Percent change from vehicle in locomotor activity in mice at 10 mg/kg (ip) in 3 h; assay type: functional
Mus musculus [20] = experiment: Percent change from vehicle in locomotor activity in mice at 10 mg/kg (ip) in 4 h; assay type: functional
Mus musculus [21] = species: Mus musculus; experiment: Effective dose was evaluated for locomotor activity in mice in the peak hour; No stimulation; assay type: functional, organism-based
[22] = molecular target: T1, Norepinephrine transporter (Rattus norvegicus, UniProt Q9WTR4); experiment: Binding affinity towards norepinephrine transporter was determined using [3H]nisoxetine radioligand.
Summary of the method: (§2)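 Competition binding at the NET with 0.5 nM [3H]nisoxetine (final concentration). Other procedures follow earlier published methods.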

[23] = molecular target: T1, Norepinephrine transporter; experiment: Inhibition of norepinephrine transporter (NET) determined using [3H]nisoxetine radioligand.; summary of the method: as §2
Rattus norvegicus [24] = experiment: Drug discrimination effect of compound in rats, expressed as percent of rats choosing the cocaine lever at dose 1 mg/kg (ip); assay type: functional
Rattus norvegicus [25] = experiment: Drug discrimination effect of compound in rats, expressed as percent of rats choosing the cocaine lever at dose 10 mg/kg (ip); assay type: functional
Rattus norvegicus [26] = experiment: Drug discrimination effect of compound in rats, expressed as percent of rats choosing the cocaine lever at dose 3 mg/kg (ip); assay type: functional
Rattus norvegicus [27] = experiment: Drug discrimination effect of compound in rats, expressed as percent of rats choosing the cocaine lever at dose 30 mg/kg (ip); assay type: functional
[28] = molecular target: T2, Sodium-dependent serotonin transporter (Rattus norvegicus, UniProt P31652); experiment: Inhibitory concentration required to inhibit serotonin transporter 5-HTT was determined by using [3H]paroxetine radioligand
Summary of the method: (§3)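 Competition binding at the 5-HTT with 0.2 nM [3H]paroxetine (final concentration). Other procedures follow earlier published methods.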

Mus musculus [29] = species: Mus musculus; experiment: Effective dose for locomotor activity in mice in the peak hour.; assay type: functional
Mus musculus [30] = species: Mus musculus; experiment: Hour 1 ratio to cocaine was determined for locomotor activity in mice; assay type: functional
Rattus norvegicus [31] = experiment: Drug discrimination effect of compound in rats, expressed as percent of rats choosing the cocaine lever at dose 1.7 mg/kg (ip); assay type: functional
Rattus norvegicus [32] = experiment: Drug discrimination effect of compound in rats, expressed as percent of rats choosing the cocaine lever at dose 17 mg/kg (ip); assay type: functional
Rattus norvegicus [33] = experiment: Drug discrimination effect of compound in rats, expressed as percent of rats choosing the cocaine lever at dose 5.6 mg/kg (ip); assay type: functional
Rattus norvegicus [34] = experiment: Effective dose for drug discrimination effect in rat (ip); assay type: functional
Summary of the method: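 Cocaine-trained rat drug discrimination, FR10, 10-min sessions. Compound in 0.5% methyl cellulose given ip 15 min before session, usually to 7-8 rats per dose. Doses were raised from ≤20% to ≥80% cocaine-lever choice, capped at 30 mg/kg, >50% loss of pressing, or side effects.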

Mus musculus [35] = experiment: Percent change from vehicle in locomotor activity in mice at 0.1 mg/kg (ip) in 1 h; assay type: functional
Mus musculus [36] = experiment: Percent change from vehicle in locomotor activity in mice at 0.1 mg/kg (ip) in 2 h; assay type: functional
Mus musculus [37] = experiment: Percent change from vehicle in locomotor activity in mice at 0.1 mg/kg (ip) in 3 h; assay type: functional
Mus musculus [38] = experiment: Percent change in locomotor activity in mice at 1 mg/kg i.p. in 2 h.; assay type: functional; conditions: route intraperitoneal; summary of the method: as §1
Rattus norvegicus [39] = experiment: Drug discrimination effect of compound in rats, expressed as percent of rats choosing the cocaine lever at dose 0.3 mg/kg (ip); assay type: functional
[40] = molecular target: T2, Sodium-dependent serotonin transporter; experiment: Binding affinity towards serotonin transporter 5-HTT was determined using [3H]paroxetine radioligand.; summary of the method: as §3
Mus musculus [41] = experiment: Percent change from vehicle in locomotor activity in mice at 0.1 mg/kg (ip) in 4 h; assay type: functional
Rattus norvegicus [42] = experiment: Drug discrimination effect of compound in rats, expressed as percent of rats choosing the cocaine lever at dose 0.56 mg/kg (ip); assay type: functional
Rattus norvegicus [43] = experiment: Drug discrimination effect of compound in rats, expressed as percent of rats choosing the cocaine lever at dose 0.1 mg/kg (ip); assay type: functional
Rattus norvegicus [44] = experiment: Drug discrimination effect of compound in rats, expressed as percent of rats choosing the cocaine lever at dose 0.17 mg/kg (ip); assay type: functional

Sequence of Sodium-dependent dopamine transporter (P23977 whole entry): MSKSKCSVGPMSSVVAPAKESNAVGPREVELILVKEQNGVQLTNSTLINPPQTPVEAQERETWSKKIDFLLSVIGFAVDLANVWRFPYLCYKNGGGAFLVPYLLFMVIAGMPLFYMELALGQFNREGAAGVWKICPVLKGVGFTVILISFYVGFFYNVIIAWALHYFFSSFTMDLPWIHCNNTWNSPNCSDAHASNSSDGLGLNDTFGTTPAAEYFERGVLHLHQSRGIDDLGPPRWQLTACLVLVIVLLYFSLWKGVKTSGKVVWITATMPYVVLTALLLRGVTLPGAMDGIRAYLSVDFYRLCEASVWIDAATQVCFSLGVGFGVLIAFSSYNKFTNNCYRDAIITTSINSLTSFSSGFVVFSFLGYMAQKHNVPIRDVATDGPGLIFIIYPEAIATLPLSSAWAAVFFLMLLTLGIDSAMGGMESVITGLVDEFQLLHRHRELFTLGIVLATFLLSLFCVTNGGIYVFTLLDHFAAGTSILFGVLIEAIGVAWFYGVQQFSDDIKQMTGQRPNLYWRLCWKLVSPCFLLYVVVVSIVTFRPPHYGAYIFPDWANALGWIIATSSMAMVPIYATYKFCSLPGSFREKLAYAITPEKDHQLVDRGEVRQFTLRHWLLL
T2 sequence (P31652 whole entry): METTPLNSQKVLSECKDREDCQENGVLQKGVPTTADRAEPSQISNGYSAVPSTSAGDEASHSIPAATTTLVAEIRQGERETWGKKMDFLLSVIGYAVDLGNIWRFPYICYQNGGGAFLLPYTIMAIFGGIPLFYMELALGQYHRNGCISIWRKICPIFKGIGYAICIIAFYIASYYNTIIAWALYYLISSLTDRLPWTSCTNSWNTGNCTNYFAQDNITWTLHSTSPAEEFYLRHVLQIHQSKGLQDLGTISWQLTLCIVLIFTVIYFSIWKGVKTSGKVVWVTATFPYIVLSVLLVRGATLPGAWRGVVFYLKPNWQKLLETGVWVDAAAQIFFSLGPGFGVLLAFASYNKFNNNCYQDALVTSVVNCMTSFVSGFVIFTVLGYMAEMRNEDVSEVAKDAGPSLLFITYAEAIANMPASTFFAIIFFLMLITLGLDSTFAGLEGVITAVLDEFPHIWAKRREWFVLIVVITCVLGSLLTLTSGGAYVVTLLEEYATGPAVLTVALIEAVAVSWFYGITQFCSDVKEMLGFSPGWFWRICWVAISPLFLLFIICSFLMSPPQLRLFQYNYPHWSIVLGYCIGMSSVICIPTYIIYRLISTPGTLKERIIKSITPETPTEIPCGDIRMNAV
T1 sequence (Q9WTR4 whole entry): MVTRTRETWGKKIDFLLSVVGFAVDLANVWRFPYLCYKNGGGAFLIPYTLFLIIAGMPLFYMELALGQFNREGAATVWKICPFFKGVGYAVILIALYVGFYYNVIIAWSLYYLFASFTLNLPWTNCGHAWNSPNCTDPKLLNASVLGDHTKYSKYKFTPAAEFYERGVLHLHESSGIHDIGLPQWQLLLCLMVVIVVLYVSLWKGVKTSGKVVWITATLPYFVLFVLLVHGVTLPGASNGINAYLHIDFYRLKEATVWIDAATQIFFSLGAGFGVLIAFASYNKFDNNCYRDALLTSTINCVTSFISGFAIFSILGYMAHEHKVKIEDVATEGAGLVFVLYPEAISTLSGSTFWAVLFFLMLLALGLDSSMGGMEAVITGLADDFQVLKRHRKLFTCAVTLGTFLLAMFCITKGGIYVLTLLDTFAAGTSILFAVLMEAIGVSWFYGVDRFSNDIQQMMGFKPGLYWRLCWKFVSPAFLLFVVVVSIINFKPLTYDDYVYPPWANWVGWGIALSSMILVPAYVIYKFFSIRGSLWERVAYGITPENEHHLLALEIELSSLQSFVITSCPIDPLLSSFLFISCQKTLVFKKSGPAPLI

Structure (SMILES) | IC50 [1] [nM] | Change (Mus musculus [2]) [%] | Change (Mus musculus [3]) [%] | Change (Mus musculus [4]) [%] | Change (Mus musculus [5]) [%] | Change (Mus musculus [6]) [%] | Change (Mus musculus [7]) [%] | Change (Mus musculus [8]) [%] | Change (Mus musculus [9]) [%] | Change (Mus musculus [10]) [%] | Change (Mus musculus [11]) [%] | Change (Mus musculus [12]) [%] | Change (Mus musculus [13]) [%] | Change (Mus musculus [14]) [%] | Ki [22] [nM] | IC50 [23] [nM] | IC50 [28] [nM] | ED50 (Mus musculus [29]) [mg/kg] | Ratio (Mus musculus [30]) | ED50 (Rattus norvegicus [34]) [mg/kg] | other results
Cc1ccc(C2CC3CCC(C2c2cc(-c4ccc(Cl)cc4)no2)N3C)cc1 (stereo not given) | 8.74 | 30 | 39 | 7 | -1 | -26 | 38 | 79 | 52 | -35 | -20 | -58 | 45 | 5 | 3990 | 6980 | > 100000 | – | – | – | Change (Mus musculus [15]): 33%; Change (Mus musculus [16]; 1 mg/kg): 24% and 27%; Change (Mus musculus [17]): -1%; Change (Mus musculus [18]): -3%; Change (Mus musculus [19]): -45%; Change (Mus musculus [20]): -20%; ED50 (Mus musculus [21]): inactive; Drug discrimination effect (Rattus norvegicus [24]): 0%; Drug discrimination effect (Rattus norvegicus [25]): 0%; Drug discrimination effect (Rattus norvegicus [26]): 13%; Drug discrimination effect (Rattus norvegicus [27]): 0%
Cc1ccc(C2CC3CCC(C2c2cc(-c4ccc(F)cc4)no2)N3C)cc1 (stereo not given) | 6.45 | 105 | 80 | 148 | 140 | 192 | 383 | 387 | 179 | – | – | – | – | – | 552 | 917 | > 100000 | 6.3 | 0.4 | 7.27 | Change (Mus musculus [17]): 117%; Change (Mus musculus [18]): 268%; Change (Mus musculus [19]): 84%; Change (Mus musculus [20]): 148%; Drug discrimination effect (Rattus norvegicus [31]): 0%; Drug discrimination effect (Rattus norvegicus [25]): 25%; Drug discrimination effect (Rattus norvegicus [32]): 88%; Drug discrimination effect (Rattus norvegicus [33]): 25%
CCc1cc(C2C(c3ccc(Cl)cc3)CC3CCC2N3C)on1 (stereo not given) | 0.5 | – | – | – | – | – | – | – | – | 284 | 505 | 224 | 208 | 954 | 72 | 120 | 3090 | 0.4 | 2.1 | 0.48 | Change (Mus musculus [35]): 82%; Change (Mus musculus [36]): 224%; Change (Mus musculus [37]): 184%; Change (Mus musculus [38]): 1900%; Change (Mus musculus [15]): 1708%; Change (Mus musculus [16]): 778%; Drug discrimination effect (Rattus norvegicus [39]): 0%; Drug discrimination effect (Rattus norvegicus [24]): 71%; Ki [40]: 281 nM; Change (Mus musculus [41]): 103%; Drug discrimination effect (Rattus norvegicus [42]): 75%
COc1ccc(-c2cc(C3C(c4ccc(C)cc4)CC4CCC3N4C)on2)cc1 (stereo not given) | 3.93 | 73 | 32 | 27 | 30 | 290 | 235 | 430 | 483 | – | – | – | – | – | 455 | 756 | 4030 | 12.8 | 0.6 | 11 | Change (Mus musculus [17]): 187%; Change (Mus musculus [18]): 115%; Change (Mus musculus [19]): 65%; Change (Mus musculus [20]): 34%; Drug discrimination effect (Rattus norvegicus [32]): 43%; Drug discrimination effect (Rattus norvegicus [27]): 83%; Drug discrimination effect (Rattus norvegicus [33]): 0%; Ki [40]: 366 nM
Cc1cc(C2C(c3ccc(Cl)cc3)CC3CCC2N3C)on1 (stereo not given) | 0.59 | – | – | – | – | – | – | – | – | 354 | 526 | 735 | 392 | 543 | 109 | 181 | 572 | 0.2 | 1.2 | 0.21 | Change (Mus musculus [35]): 48%; Change (Mus musculus [36]): 92%; Change (Mus musculus [37]): 38%; Change (Mus musculus [38]): 434%; Change (Mus musculus [15]): 926%; Change (Mus musculus [16]): 981%; Drug discrimination effect (Rattus norvegicus [43]): 0%; Drug discrimination effect (Rattus norvegicus [44]): 25%; Drug discrimination effect (Rattus norvegicus [39]): 88%; Ki [40]: 52 nM; Change (Mus musculus [41]): -23%
